Assay results published in publication PMC3587690 (Bioorganic & medicinal chemistry, 2012).
Blank lines part the entries; values can stand above or below the molecule they belong to.

Legend:
A549 cells = assay: Annexin-V/PI flow cytometry apoptosis assay; assay type: cell-based; settings: 10 µM, 48 h, vehicle […]
[1] = tested on: normal human mammary epithelial cells (HMEC); assay: HMEC growth inhibition, trypan blue exclusion assay; assay type: cell-based; settings: 10 µM and lower, 48 h
Outline: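 Proliferating normal HMEC were cultured routinely in MEGM complete medium with penicillin/streptomycin at 37 °C under 5% CO2. On the day of treatment the medium was changed to DMEM with 10% FBS. Cells were exposed to various test compound concentrations in triplicate for 48 h, then live cells were counted by trypan blue exclusion. One-way ANOVA was used.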

VEGF [2] = assay: qRT-PCR of VEGF transcript in A549 cells; assay type: cell-based; settings: 4 h
Outline: (§1)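 Exponentially growing A549 cells were treated in duplicate for 4 h. Total RNA was extracted and DNase-treated at 37 °C for 30 min, then cDNA was made with random primers. Transcripts were quantified by SYBR Green qPCR, normalised to HPRT, using the 2−ΔΔCt method. One-way ANOVA was used.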

[3] = tested on: VP16-CREB-mediated gene transcription; settings: cited from earlier work
Bcl-2 [4] = assay: Western blot of Bcl-2 in A549 cells; assay type: cell-based; settings: increasing concentrations, 48 h
Outline: (§2)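 Exponentially growing A549 cells were treated with different test compound concentrations for 48 h and washed twice in cold PBS (pH 7.4). They were lysed in NP-40 buffer (50 mM Tris-HCl pH 8.0, 5 mM EDTA, 150 mM NaCl, 1 mM DTT, 0.5% NP-40) containing 8 M urea. Equal protein was run on 10% SDS-PAGE, transferred to PVDF and probed with specific antibodies, using GAPDH as the loading control.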

NCI-60 cancer cell panel = assay: NCI-60 cancer cell panel; assay type: cell-based; settings: Fig. S1
[5] = tested on: p53-mediated gene transcription; assay: p53 transcription reporter assay; assay type: cell-based; settings: transcription reporter assay (Fig. S2)
[6] = tested on: human foreskin fibroblast (HFF) cells; assay: HFF growth inhibition, trypan blue exclusion assay; assay type: cell-based; settings: 48 h
Outline: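 HFF cells were maintained in DMEM with 10% FBS and penicillin/streptomycin at 37 °C under 5% CO2. Cells were treated with increasing test compound concentrations in triplicate for 48 h, and live cells were counted by trypan blue exclusion.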

VEGF [7] = assay: VEGF ELISA assay of A549 culture media; assay type: cell-based; settings: A549 cells, 24 h
Outline: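 A549 cells were treated in duplicate with the indicated test compound concentrations for 24 h. VEGF in the culture medium was measured by ELISA and normalised to medium protein concentration. One-way ANOVA was used.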

p21 [8] = assay: Western blot of p21 in A549 cells; assay type: cell-based; settings: all concentrations tested, 48 h
Outline: as §2

[9] = tested on: MCF-7 cells expressing VP16-CREB; assay: MTT assay in MCF-7 cells expressing VP16-CREB versus parental MCF-7; assay type: cell-based; settings: 48 h
Outline: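 MCF-7 cells were lipofected with a plasmid encoding Flag-tagged VP16-CREB. From 2 days post-transfection they were selected in 2 mg/mL G418 until a stable colony formed, and expression was checked by anti-FLAG blot. The stable line and parental MCF-7 were treated in triplicate for 48 h, and live cells were quantified by MTT. Student's t-test was used.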

[10] = tested on: poly (ADP-ribose) polymerase (PARP); assay: Western blot of PARP cleavage in A549 cells; assay type: cell-based; settings: 48 h
Outline: as §2

[11] = tested on: A549, MCF-7, MDA-MB-231 and MDA-MB-468; assay: MTT growth inhibition, average of four cancer cell lines; assay type: cell-based; settings: read-out: GI50 Average
Outline: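 Each of the four lines, grown in DMEM with 10% FBS at 37 °C and 5% CO2, was incubated with the test compound for 72 h, and growth was read by MTT absorbance at 570 nm. Percent growth was 100 × (treated − time-0)/(medium control − time-0). GI50 came from non-linear regression of the growth–concentration curve, and the four mean GI50s were averaged. Single experiments were run in duplicate where no SD is given.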

Bcl-2 [12] = assay: qRT-PCR of bcl-2 transcript in A549 cells; assay type: cell-based; settings: 4 h
Outline: as §1

p21 [13] = assay: qRT-PCR of p21 transcript in A549 cells; assay type: cell-based; settings: 4 h
Outline: as §1

KIX–KID interaction = KIX–KID interaction (Homo sapiens, UniProt Q92793); settings: cited from earlier work
[14] = tested on: CREB-mediated gene transcription in HEK 293T cells; settings: cited from earlier work

Chain of KIX–KID interaction (Q92793 587-666 limits assumed): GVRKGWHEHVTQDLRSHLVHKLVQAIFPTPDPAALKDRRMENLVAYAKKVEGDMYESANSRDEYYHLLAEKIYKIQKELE

GI50 [11]: 2.38 µM
Compound: O=C(Nc1ccc(Cl)cc1)c1cc2ccccc2cc1O [Compound 1a, naphthol AS-E]
cells undergoing apoptosis (annexin+/PI−) (A549 cells): Up to 19.4%
toxicity to HMEC (number of live cells) [1]: little or no toxicity
transcript level of VEGF (VEGF [2]): decreased
inhibition of VP16-CREB-mediated gene transcription [3]: did not inhibit
expression level of Bcl-2 protein (Bcl-2 [4]): decreased
growth inhibition in NCI-60 panel (NCI-60 cancer cell panel): inhibited the growth of most of the cancer cells
inhibition of p53-mediated gene transcription [5]: not inhibited
toxicity to HFF cells (number of live cells) [6]: did not observe significant toxicity
expression of VEGF in culture media (VEGF [7]): down-regulated
expression of p21 protein (p21 [8]): unchanged
sensitivity of MCF-7 cells expressing VP16-CREB compared to parental MCF-7 cells [9]: more resistant
cleavage of PARP [10]: observed
transcript level of bcl-2 (Bcl-2 [12]): decreased
transcript level of p21 (p21 [13]): essentially unchanged

GI50 [11]: 3.4 µM
Compound: O=C(Nc1cccc(Cl)c1)c1cc2ccccc2cc1O [Compound 1b, N-(3-Chlorophenyl)-3-hydroxy-2-naphthamide]

GI50 [11]: 7.73 µM
Compound: O=C(Nc1ccccc1Cl)c1cc2ccccc2cc1O [Compound 1c, N-(2-Chlorophenyl)-3-hydroxy-2-naphthamide]

GI50 [11]: 6.29 µM
Compound: O=C(Nc1ccc(F)cc1)c1cc2ccccc2cc1O [Compound 1d, N-(4-Fluorophenyl)-3-hydroxy-2-naphthamide]

GI50 [11]: 5.59 µM
Compound: O=C(Nc1ccc(Br)cc1)c1cc2ccccc2cc1O [Compound 1e, N-(4-Bromophenyl)-3-hydroxy-2-naphthamide]

GI50 [11]: 6.52 µM
Compound: O=C(Nc1ccc(I)cc1)c1cc2ccccc2cc1O [Compound 1f, 3-Hydroxy-N-(4-iodophenyl)-2-naphthamide]

GI50 [11]: 61.7 µM
Compound: COc1ccc(NC(=O)c2cc3ccccc3cc2O)cc1 [Compound 1j, 3-Hydroxy-N-(4-methoxyphenyl)-2-naphthamide]

GI50 [11]: 3.39 µM
Compound: O=C(Nc1ccc(F)c(Cl)c1)c1cc2ccccc2cc1O [Compound 1l, N-(3-Chloro-4-fluorophenyl)-3-hydroxy-2-naphthamide]

GI50 [11]: > 47.2 µM
Compound: O=C(Nc1cnccn1)c1cc2ccccc2cc1O [Compound 10c, 3-Hydroxy-N-(pyrazin-2-yl)-2-naphthamide]

Continued, molecule first:

Compound: Nc1ccc(NC(=O)c2cc3ccccc3cc2O)cc1 [Compound 1g, N-(4-Aminophenyl)-3-hydroxy-2-naphthamide]
GI50 [11]: > 59.1 µM

Compound: O=C(Nc1ccc(O)cc1)c1cc2ccccc2cc1O [Compound 1h, 3-Hydroxy-N-(4-hydroxyphenyl)-2-naphthamide]
GI50 [11]: > 50.8 µM

Compound: O=C(Nc1ccc(C(F)(F)F)cc1)c1cc2ccccc2cc1O [Compound 1i, 3-Hydroxy-N-(4-trifluoromethylphenyl)-2-naphthamide]
GI50 [11]: 33.8 µM

Compound: O=C(Nc1ccc(F)c(F)c1)c1cc2ccccc2cc1O [Compound 1k, N-(3,4-Difluorophenyl)-3-hydroxy-2-naphthamide]
GI50 [11]: 5.35 µM

Compound: O=C(Nc1ccccn1)c1cc2ccccc2cc1O [Compound 10a, 3-Hydroxy-N-(pyridin-2-yl)-2-naphthamide]
GI50 [11]: 33 µM

Compound: O=C(Nc1ccncc1)c1cc2ccccc2cc1O [Compound 10b, 3-Hydroxy-N-(pyridin-4-yl)-2-naphthamide]
GI50 [11]: 34.9 µM

Compound: CN(C(=O)c1cc2ccccc2cc1O)c1ccc(Cl)cc1 [Compound 11]
sensitivity of MCF-7 cells expressing VP16-CREB compared to parental MCF-7 cells [9]: equally effective
inhibition of KIX–KID interaction (KIX–KID interaction): did not inhibit
inhibition of CREB's activity [14]: did not inhibit
